ChEMBL document CHEMBL4049430, “Indazole-6-phenylcyclopropylcarboxylic Acids as Selective GPR120 Agonists with in Vivo Efficacy” (J Med Chem, 2017)
Active and inactive are the calls of the source. The rule behind the calls is not given here.

Key:
[1] = target: T1, Free fatty acid receptor 4 (Homo sapiens, UniProt Q5NUL3); assay: Agonist activity at human GPR120 expressed in CHO-FlpIn cells after 15 mins by DMR assay; type: cell-based
T1 sequence (Q5NUL3 whole entry): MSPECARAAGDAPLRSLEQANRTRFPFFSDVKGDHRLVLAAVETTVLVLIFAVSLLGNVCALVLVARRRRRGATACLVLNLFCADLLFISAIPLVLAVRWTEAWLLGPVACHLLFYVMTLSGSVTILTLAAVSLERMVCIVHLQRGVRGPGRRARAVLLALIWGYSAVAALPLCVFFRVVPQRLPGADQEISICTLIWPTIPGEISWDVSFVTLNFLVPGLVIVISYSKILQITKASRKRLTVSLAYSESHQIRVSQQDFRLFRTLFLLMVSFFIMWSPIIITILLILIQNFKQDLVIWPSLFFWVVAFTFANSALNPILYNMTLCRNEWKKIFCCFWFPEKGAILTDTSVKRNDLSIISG
Method in brief: (§1)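 Cryopreserved CHO FlpIn cells stably expressing human or mouse GPR120 were seeded 48 h before assay, serum-starved for 24 h, then held 2 h in HBSS/20 mM HEPES/0.01% BSA (pH 7.4) with 0.5% DMSO. DMR was read over a 10 min baseline and for 15 min after addition. Runs were in duplicate, 10 points, 16 μM to 0.8 nM final, as % of maximal control agonist.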

[2] = target: T2, Free fatty acid receptor 4 (Mus musculus) (UniProt Q7TMA4); assay: Agonist activity at mouse GPR120 expressed in CHO-FlpIn cells after 15 mins by DMR assay relative to control; type: cell-based; method in brief: as §1
T2 sequence (whole entry): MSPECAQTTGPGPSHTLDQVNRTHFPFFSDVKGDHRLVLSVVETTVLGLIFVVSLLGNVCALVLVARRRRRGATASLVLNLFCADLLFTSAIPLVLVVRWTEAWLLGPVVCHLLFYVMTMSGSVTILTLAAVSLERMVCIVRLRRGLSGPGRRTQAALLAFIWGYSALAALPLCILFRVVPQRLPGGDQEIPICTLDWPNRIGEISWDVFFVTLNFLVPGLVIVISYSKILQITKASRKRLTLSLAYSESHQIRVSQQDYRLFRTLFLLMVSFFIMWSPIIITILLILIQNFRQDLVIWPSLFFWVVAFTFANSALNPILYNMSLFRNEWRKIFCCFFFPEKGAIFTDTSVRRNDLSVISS

Mus musculus [3] = assay: Antidiabetic activity in C57BL/6J mouse assessed as reduction in glucose excursion at 100 mg/kg administered through oral gavage 30 mins prior to glucose challenge measured after 90 mins by OGTT relative to control; type: functional; parameters: scale not given: the % may be the effect or the level left
Method in brief: (§2)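 OGTT used in-house C57BL/6J mice aged 10–11 weeks. GPR120 knockout and wild-type controls were bred in house, back-crossed onto C57BL/6J, and used at 9–10 weeks. Compound was given as a suspension: a concentrated stock was made at rt the day before and diluted on study day to the dosing concentrations.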

[4] = target: T3, Free fatty acid receptor 4 (Homo sapiens) (UniProt Q5NUL3); assay: Agonist activity at human GPR120 expressed in CHO-FlpIn cells after 15 mins by DMR assay relative to control; type: cell-based; method in brief: as §1
T3 sequence (whole entry): T1 sequence (Q5NUL3 whole entry)

Adenosine receptor A2a = Adenosine receptor A2a (Homo sapiens, UniProt P29274); assay: Inhibition of Adenosine A2A receptor (unknown origin)
Adenosine receptor A2a, sequence (P29274 whole entry): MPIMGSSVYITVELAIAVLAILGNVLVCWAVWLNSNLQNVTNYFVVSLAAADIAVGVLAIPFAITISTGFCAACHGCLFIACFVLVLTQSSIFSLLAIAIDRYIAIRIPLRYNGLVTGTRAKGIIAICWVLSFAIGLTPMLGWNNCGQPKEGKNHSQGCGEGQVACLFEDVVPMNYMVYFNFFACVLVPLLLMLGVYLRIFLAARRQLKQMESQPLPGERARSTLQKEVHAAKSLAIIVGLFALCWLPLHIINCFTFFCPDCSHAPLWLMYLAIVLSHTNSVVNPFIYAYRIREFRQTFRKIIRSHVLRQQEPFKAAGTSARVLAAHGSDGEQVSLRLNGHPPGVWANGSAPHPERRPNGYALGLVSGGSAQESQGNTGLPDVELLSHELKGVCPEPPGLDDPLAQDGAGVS

[5] = target: T4, Free fatty acid receptor 4 (Mus musculus, UniProt Q7TMA4); assay: Agonist activity at mouse GPR120 expressed in CHO-FlpIn cells after 15 mins by DMR assay; type: cell-based; method in brief: as §1
T4 sequence (Q7TMA4 whole entry): T2 sequence (whole entry)

[6] = Cmax in mouse at 5 mg/kg administered through oral gavage after 24 hrs; type: ADME, organism-based; parameters: dose 5 mg/kg, route oral; details: in vivo
[7] = Ratio of unbound drug level in wild-type mouse brain to blood at 100 mg/kg administered through oral gavage 30 mins prior to glucose challenge measured after 90 mins
[8] = Clearance in mouse at 1 mg/kg, iv after 24 hrs; type: ADME, organism-based; details: in vivo
MDR1 = assay: Efflux ratio of permeability in MDCK2-MDR1 cells at 10 uM; details: dog, MDCK-MDR1
[9] = Volume of distribution at steady state in mouse at 1 mg/kg, iv after 24 hrs; type: ADME, organism-based; details: in vivo, read-out: Vdss
[10] = Ratio of unbound drug level in GPR120 knockout mouse brain to blood at 100 mg/kg administered through oral gavage 30 mins prior to glucose challenge measured after 90 mins; details: in vivo, 1.5 h
[11] = Octanol-buffer partition coefficient, log D of the compound at pH 7.4 after 30 mins by LC-UV based shake-flask method
Mus musculus [12] = assay: Antidiabetic activity in GPR120 knockout mouse assessed as reduction in glucose excursion at 100 mg/kg administered through oral gavage 30 mins prior to glucose challenge measured after 90 mins by OGTT; type: functional, organism-based; method in brief: as §2
[13] = (§3) Oral bioavailability in mouse at 5 mg/kg after 24 hrs; type: ADME, organism-based; details: in vivo
[14] = target: Free fatty acid receptor 1 (Mus musculus, UniProt Q76JU9); assay: Agonist activity at mouse GPR40 expressed in HEK293 cells assessed as increase in intracellular calcium level after 5 mins by FLUO-4-AM dye-based FLIPR assay; type: functional, cell-based
Free fatty acid receptor 1, sequence (Q76JU9 whole entry): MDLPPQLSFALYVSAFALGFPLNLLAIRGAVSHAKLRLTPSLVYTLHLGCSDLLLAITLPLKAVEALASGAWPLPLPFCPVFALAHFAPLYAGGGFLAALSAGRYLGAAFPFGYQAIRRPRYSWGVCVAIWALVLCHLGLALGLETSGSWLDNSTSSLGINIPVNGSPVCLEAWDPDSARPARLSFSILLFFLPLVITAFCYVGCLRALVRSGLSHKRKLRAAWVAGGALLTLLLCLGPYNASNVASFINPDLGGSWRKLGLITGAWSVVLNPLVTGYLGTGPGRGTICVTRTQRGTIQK
Method in brief: (§4)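 HEK293s cells stably expressing mouse GPR40 were seeded 24 h before assay and loaded for 1 h with calcium 3/Fluo-4 AM in HBSS, 20 mM HEPES, 0.01% BSA, 2.5 mM probenecid, pH 7.4. FLIPR Tetra took 10 baseline reads, then read for 5 min after addition. Runs were in duplicate, 9 points, 100 μM to 7 nM final, as % of maximal eladic acid control.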

[15] = target: Free fatty acid receptor 1 (Mus musculus) (UniProt Q76JU9); assay: Agonist activity at mouse GPR40 expressed in HEK293 cells assessed as increase in intracellular calcium level after 5 mins by FLUO-4-AM dye-based FLIPR assay relative to control; type: functional, cell-based; method in brief: as §4
Free fatty acid receptor 1 (Mus musculus), sequence (Q76JU9 whole entry): as above

[16] = Ratio of unbound drug level in mouse brain to blood at 5 mg/kg administered through oral gavage after 2 hrs
Mus musculus [17] = assay: Antidiabetic activity in wild-type mouse assessed as reduction in glucose excursion at 100 mg/kg administered through oral gavage 30 mins prior to glucose challenge measured after 90 mins by OGTT relative to control; type: functional; parameters: scale not given: the % may be the effect or the level left; method in brief: as §2
[18] = Protein binding in mouse plasma assessed as unbound fraction after 24 hrs by equilibrium dialysis; type: ADME, cell-free
[19] = Ratio of drug level in mouse brain to blood at 5 mg/kg administered through oral gavage after 2 hrs; type: ADME, organism-based
[20] = Apparent permeability across apical to basolateral side in human Caco2 cells; details: Caco-2
[21] = Clearance in mouse at 2.5 mg/kg, iv after 24 hrs; type: ADME, organism-based; details: in vivo
[22] = Volume of distribution at steady state in mouse at 2.5 mg/kg, iv after 24 hrs; type: ADME, organism-based; details: in vivo, read-out: Vdss
[23] = Drug uptake in mouse brain at 50 mg/kg, po after 2 hrs; type: ADME, organism-based; details: read-out: Drug uptake
[24] = Cmax in mouse blood at 50 mg/kg, po; type: ADME, organism-based; parameters: dose 50 mg/kg, route oral
Mus musculus [25] = assay: Toxicity in mouse at 50 mg/kg, po; type: organism-based; details: in vivo
Mus musculus [26] = assay: Toxicity in mouse at 150 mg/kg, po after 2 hrs; type: organism-based; details: in vivo
Mus musculus [27] = assay: as §3; type: ADME, organism-based; details: in vivo, 24 h
Mus musculus [28] = assay: Toxicity in mouse at 300 mg/kg, po after 1 hr; type: organism-based; details: in vivo
[29] = target: 3',5'-cyclic-AMP phosphodiesterase 4D (Homo sapiens, UniProt Q08499); assay: Inhibition of phosphodiesterase 4D (unknown origin)
3',5'-cyclic-AMP phosphodiesterase 4D, sequence (Q08499 whole entry): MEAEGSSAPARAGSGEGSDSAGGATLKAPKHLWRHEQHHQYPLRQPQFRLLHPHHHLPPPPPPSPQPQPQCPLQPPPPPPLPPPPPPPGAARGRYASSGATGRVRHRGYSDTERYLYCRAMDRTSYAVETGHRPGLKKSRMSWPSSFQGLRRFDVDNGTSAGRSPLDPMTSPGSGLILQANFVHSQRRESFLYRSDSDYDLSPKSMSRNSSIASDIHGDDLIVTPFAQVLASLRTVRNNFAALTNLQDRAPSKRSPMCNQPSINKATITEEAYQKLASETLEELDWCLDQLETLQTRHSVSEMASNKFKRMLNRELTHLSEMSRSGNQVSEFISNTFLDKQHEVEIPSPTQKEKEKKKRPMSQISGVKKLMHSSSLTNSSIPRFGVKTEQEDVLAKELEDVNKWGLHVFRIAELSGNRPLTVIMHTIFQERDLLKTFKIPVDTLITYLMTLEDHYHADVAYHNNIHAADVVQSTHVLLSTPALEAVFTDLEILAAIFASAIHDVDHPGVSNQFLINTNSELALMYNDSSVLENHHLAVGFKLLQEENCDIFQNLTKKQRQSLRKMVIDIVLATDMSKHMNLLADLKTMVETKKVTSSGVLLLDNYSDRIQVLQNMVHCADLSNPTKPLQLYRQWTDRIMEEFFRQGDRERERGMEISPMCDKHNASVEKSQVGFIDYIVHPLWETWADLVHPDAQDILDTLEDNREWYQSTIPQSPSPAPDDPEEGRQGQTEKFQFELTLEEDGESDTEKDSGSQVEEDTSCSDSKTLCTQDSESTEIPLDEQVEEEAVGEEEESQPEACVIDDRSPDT

[30] = Drug uptake in mouse blood at 300 mg/kg, po after 1 hr; type: ADME, organism-based; details: read-out: Drug uptake
[31] = Drug uptake in mouse blood at 150 mg/kg, po after 2 hrs; type: ADME, organism-based; details: read-out: Drug uptake
[32] = Drug uptake in mouse brain at 300 mg/kg, po after 1 hr; type: ADME, organism-based; details: read-out: Drug uptake

Structure (SMILES) | EC50 [1] [nM] | Efficacy [2] [%] | Efficacy [4] [%] | EC50 [5] [nM] | Cmax [6] [µM] | logD at 0.5 h [11] | bioavailability [13] [%] | EC50 [14] [nM] | Efficacy [15] [%] | fraction unbound at 24 h [18] | Kp at 2 h [19] | clearance [21] [mL/min/kg] | Vd [22] [L/kg] | other results
Cc1ccc(-n2nc(C)c3cnc(-c4ccc([C@H]5C[C@@H]5C(=O)O)cc4F)cc32)nc1 | 740 | 79 | 66 | 1000 | 3.3 | 2.6 | 131 | > 100000 | 2 | 0.021 | 0.37 | – | – | Activity (Mus musculus [3]): 45%; Ki (Adenosine receptor A2a): 1700 nM; Kp uu at 1.5 h ([7]; brain/blood): 0.12; clearance [8]: 13 mL/min/kg; efflux ratio at 10 µM (MDR1): 2.8; Vd [9]: 2.4 L/kg; Ratio [10]: 0.12; Activity (Mus musculus [12]): inactive; Kp uu at 2 h ([16]; brain/blood): 0.14; Activity (Mus musculus [17]): 47%; Papp A→B [20]: 76 ×10⁻⁶ cm/s
Cc1ccc(-n2nc(C)c3cnc(-c4ccc([C@H]5C[C@@H]5C(=O)O)cc4)cc32)cc1 | 900 | 99 | 76 | 640 | – | 2.6 | – | > 100000 | 12 | – | – | – | – | –
Cc1ccc(-n2nc(C)c3c(F)cc(-c4ccc([C@H]5C[C@@H]5C(=O)O)cc4)cc32)cc1 | 520 | 112 | 88 | 540 | – | 4.2 | – | > 100000 | 14 | – | – | – | – | –
Cc1ccc(-n2nc(C)c3ccc(-c4ccc([C@H]5C[C@@H]5C(=O)O)cc4)cc32)cc1 | – | 91 | 100 | 510 | 7.9 | – | 136 | – | 1 | 0.0049 | 0.82 | 9.6 | 1.2 | Kp uu at 1.5 h ([7]; brain): 0.27; Activity (Mus musculus [12]): inactive; Kp uu at 2 h ([16]; brain): 0.22
COc1nn(-c2ccccn2)c2cc(-c3ccc([C@H]4C[C@@H]4C(=O)O)cc3)cc(F)c12 | 510 | 103 | 93 | 620 | 8.2 | 3.8 | – | > 100000 | 19 | 0.0053 | 2 | 5.2 | 1 | concentration at 2 h [23]: 147 µM; Cmax [24]: 97 µM; Activity (Mus musculus [25]): Non-Toxic; Activity (Mus musculus [26]): Toxic; efflux ratio at 10 µM (MDR1): 0.59; F (Mus musculus [27]): 159%; Kp uu at 2 h ([16]; brain/blood): 0.45; Papp A→B [20]: 29 ×10⁻⁶ cm/s
N#Cc1nn(-c2ccccn2)c2cc(-c3ccc(CCC(=O)O)cc3)ccc12 | 4800 | – | 87 | – | – | 3 | – | 2000 | 124 | – | – | – | – | –
COc1nn(-c2ccccn2)c2cc(-c3ccc([C@H]4C[C@@H]4C(=O)O)cc3)ccc12 | 470 | 99 | 102 | 410 | 5.4 | 3.8 | 126 | > 100000 | 1 | 0.0048 | 2.3 | 9.3 | 1.5 | Activity (Mus musculus [28]): Toxic; IC50 [29]: 1600 nM; concentration at 1 h [30]: 284 µM; Activity (Mus musculus [26]): Non-Toxic; efflux ratio at 10 µM (MDR1): 2; Kp uu at 2 h ([16]; brain/blood): 0.86; concentration at 2 h [31]: 126 µM; concentration at 1 h [32]: 207 µM; Papp A→B [20]: 31 ×10⁻⁶ cm/s
COc1nn(-c2ccc(C)cc2)c2cc(-c3ccc([C@H]4C[C@@H]4C(=O)O)cc3)cc(F)c12 | 78 | 176 | 115 | 17 | 5 | > 4.2 | 19 | > 100000 | 11 | 0.0011 | 0.44 | 0.4 | 0.7 | –
Cc1nn(-c2ccccn2)c2cc(-c3ccc(CCC(=O)O)cc3Cl)ccc12 | 710 | – | 113 | – | – | 3.3 | – | 1200 | 102 | – | – | – | – | –
O=C(O)CCc1ccc(-c2cc(F)c3cnn(-c4ccccn4)c3c2)cc1 | 470 | – | 100 | – | – | 2.8 | – | 2600 | 126 | – | – | – | – | –
CCc1nn(-c2ccccn2)c2cc(-c3ccc(CCC(=O)O)cc3)ccc12 | 760 | – | 75 | – | – | 3.3 | – | 1100 | 93 | – | – | – | – | –
COc1nn(-c2ccccn2)c2cc(-c3ccc(CCC(=O)O)cc3)ccc12 | 250 | – | 122 | – | – | 3.3 | – | 2600 | 96 | – | – | – | – | –
